A word on the solubility: it is how much of the substance goes into solution per volume. A lower solubility goes with a poorly soluble substance. As a reminder, the IC50 is the concentration needed to halve the response being measured.

Molecules are shown by their SMILES. Values after ≈ are worked out from the molar mass of the structure shown.

Series [1] is described as follows: Aqueous solubility of the compound. The class given is physicochemical. The following applies: water. Put shortly:
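Solid mixed with water to make 2 mM, sonicated 15 min, centrifuged 13000 rpm for 6 min. Clear supernatant diluted 2-fold with water, recentrifuged and injected on HPLC. Peak area compared with a DMSO standard solution of the compound, correcting for dilution and injection volume.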

Series [2] concerns the target Phosphatidylinositol 4,5-bisphosphate 3-kinase catalytic subunit alpha isoform (Homo sapiens, UniProt P42336). Put plainly: Inhibition of recombinant PI3K p110alpha using L-alpha-phosphatidylinositol as substrate and [gamma33P]ATP after 60 mins by thin layer chromatographic technique. Summed up: (§1)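 In-house recombinant enzyme (0.1 µg) with L-α-phosphatidylinositol in 40 mM Tris-HCl pH 7.4, 200 mM NaCl, 1 mM EDTA; DMSO 1% final. Started with 5 mM MgCl₂, 100 µM ATP plus [γ-³³P]ATP; 1 h at room temperature, stopped with 1 M HCl. Lipids extracted, separated by TLC, phosphorimaged. Nine inhibitor concentrations; two experiments, IC50 averaged.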

Series [3] in a line: Cytotoxicity against human NZOV9 cells harboring PI3K p110alpha Y1021C mutant assessed as inhibition of [3H]thymidine incorporation measured after 5 days. It counts as functional, cell-based. Summed up: (§2)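 Early-passage lines grown in α-MEM with insulin, transferrin, selenite and 5% FBS. Wells seeded with 1000 cells; inhibitor in dilution steps up to a maximum of 20. Five days under 5% O₂/5% CO₂/90% N₂, ³H-thymidine added for the last 6 h. Duplicates per dose; fit y = y₀ + ae^−bx; IC50 = 50% reduction in incorporation.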
(Dividing cells build labelled thymidine or BrdU into new DNA.)

The target in series [4] is Phosphatidylinositol 4,5-bisphosphate 3-kinase catalytic subunit beta isoform (Homo sapiens, UniProt P42338). The series is described as follows: Inhibition of recombinant PI3K p110beta using L-alpha-phosphatidylinositol as substrate and [gamma33P]ATP after 60 mins by thin layer chromatographic technique. Summed up:
as §1

Series [5] is described as follows: Cytotoxicity against human NZB5 cells assessed as inhibition of [3H]thymidine incorporation measured after 5 days. It counts as functional, cell-based. Put shortly: as §2
Series [6] addresses T1, Phosphatidylinositol 4,5-bisphosphate 3-kinase catalytic subunit delta isoform (Homo sapiens, UniProt O00329).
T1 sequence (O00329 whole entry): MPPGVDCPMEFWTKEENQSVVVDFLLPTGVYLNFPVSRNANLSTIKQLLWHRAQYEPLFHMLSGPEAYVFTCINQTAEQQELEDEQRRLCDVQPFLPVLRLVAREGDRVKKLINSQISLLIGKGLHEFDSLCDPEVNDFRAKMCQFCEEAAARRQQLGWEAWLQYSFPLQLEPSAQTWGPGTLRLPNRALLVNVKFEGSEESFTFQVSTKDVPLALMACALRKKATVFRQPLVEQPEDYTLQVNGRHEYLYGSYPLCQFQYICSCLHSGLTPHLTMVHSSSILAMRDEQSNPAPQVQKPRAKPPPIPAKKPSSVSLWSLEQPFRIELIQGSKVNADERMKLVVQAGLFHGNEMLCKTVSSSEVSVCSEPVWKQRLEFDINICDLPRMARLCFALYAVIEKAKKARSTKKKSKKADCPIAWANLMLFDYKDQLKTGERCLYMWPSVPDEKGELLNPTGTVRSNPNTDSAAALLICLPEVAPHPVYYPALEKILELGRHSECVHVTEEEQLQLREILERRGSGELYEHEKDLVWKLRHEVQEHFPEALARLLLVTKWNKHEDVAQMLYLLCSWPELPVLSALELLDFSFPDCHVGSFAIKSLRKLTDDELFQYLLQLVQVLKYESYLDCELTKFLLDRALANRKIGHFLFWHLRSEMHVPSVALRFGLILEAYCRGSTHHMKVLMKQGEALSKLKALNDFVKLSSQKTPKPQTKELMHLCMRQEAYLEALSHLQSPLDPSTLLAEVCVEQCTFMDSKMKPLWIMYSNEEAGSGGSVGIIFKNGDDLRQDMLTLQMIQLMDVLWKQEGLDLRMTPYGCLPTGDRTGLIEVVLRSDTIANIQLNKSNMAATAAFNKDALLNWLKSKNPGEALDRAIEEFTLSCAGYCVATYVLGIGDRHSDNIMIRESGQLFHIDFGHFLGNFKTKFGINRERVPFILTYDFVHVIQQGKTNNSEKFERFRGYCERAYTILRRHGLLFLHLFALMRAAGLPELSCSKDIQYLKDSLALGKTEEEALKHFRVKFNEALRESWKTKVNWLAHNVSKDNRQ
Put plainly: Inhibition of recombinant PI3K p110delta using L-alpha-phosphatidylinositol as substrate and [gamma33P]ATP after 60 mins by thin layer chromatographic technique. Summed up: as §1

The subject of series [7] is HCT-116. Put plainly: Antitumor activity against human HCT116 cells xenografted in Rag1 knockout mouse assessed as tumor growth delay at 20 mg/kg, ip QD measured on day 10 relative to untreated control. It counts as functional. The note with it: route intraperitoneal. Put shortly: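 Male Rag1−/− mice (age-matched, SPF) inoculated s.c. with 5 × 10⁶ HCT-116 cells in PBS. Dosing started at ~150 mm³ tumours: q.d. i.p. in 7.5% DMSO, 42.5% PEG-400, 20% 2-hydroxypropyl-β-cyclodextrin, 30% water; controls received vehicle. Volume = (L × w²) × π/6, measured three times weekly; bodyweight daily. Treatment stopped if mean weight loss >15%; 1-way ANOVA with Holm–Sidak.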

Sequence of Phosphatidylinositol 4,5-bisphosphate 3-kinase catalytic subunit alpha isoform (P42336 whole entry, canonical isoform): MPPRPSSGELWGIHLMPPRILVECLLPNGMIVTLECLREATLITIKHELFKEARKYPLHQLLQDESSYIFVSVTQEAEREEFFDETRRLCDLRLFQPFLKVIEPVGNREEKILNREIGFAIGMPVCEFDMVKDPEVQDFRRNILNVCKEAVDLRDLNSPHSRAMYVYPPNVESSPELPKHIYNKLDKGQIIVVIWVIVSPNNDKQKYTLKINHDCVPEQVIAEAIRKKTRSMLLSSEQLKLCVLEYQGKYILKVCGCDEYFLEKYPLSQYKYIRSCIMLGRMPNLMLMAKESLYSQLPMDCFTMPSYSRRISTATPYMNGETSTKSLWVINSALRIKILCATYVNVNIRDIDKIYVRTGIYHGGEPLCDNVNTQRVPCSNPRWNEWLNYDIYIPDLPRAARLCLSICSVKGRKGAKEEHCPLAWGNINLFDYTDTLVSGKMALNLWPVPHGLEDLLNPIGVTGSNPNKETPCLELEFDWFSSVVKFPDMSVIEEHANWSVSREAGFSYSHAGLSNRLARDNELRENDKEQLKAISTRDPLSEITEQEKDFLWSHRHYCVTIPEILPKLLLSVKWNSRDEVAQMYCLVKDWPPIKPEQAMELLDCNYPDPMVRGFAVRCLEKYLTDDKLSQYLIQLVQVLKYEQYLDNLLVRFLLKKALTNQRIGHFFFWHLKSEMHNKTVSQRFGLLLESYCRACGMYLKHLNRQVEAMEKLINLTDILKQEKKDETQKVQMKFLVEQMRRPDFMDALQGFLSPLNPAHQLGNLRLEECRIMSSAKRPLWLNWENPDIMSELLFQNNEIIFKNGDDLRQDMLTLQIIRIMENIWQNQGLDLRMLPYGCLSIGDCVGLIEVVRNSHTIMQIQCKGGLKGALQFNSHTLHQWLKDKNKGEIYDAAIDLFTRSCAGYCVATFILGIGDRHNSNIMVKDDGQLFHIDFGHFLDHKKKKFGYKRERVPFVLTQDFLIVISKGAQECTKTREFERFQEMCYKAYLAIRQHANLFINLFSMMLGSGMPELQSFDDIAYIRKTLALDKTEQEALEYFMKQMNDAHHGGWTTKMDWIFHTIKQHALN
Sequence of Phosphatidylinositol 4,5-bisphosphate 3-kinase catalytic subunit beta isoform (P42338 whole entry, canonical isoform): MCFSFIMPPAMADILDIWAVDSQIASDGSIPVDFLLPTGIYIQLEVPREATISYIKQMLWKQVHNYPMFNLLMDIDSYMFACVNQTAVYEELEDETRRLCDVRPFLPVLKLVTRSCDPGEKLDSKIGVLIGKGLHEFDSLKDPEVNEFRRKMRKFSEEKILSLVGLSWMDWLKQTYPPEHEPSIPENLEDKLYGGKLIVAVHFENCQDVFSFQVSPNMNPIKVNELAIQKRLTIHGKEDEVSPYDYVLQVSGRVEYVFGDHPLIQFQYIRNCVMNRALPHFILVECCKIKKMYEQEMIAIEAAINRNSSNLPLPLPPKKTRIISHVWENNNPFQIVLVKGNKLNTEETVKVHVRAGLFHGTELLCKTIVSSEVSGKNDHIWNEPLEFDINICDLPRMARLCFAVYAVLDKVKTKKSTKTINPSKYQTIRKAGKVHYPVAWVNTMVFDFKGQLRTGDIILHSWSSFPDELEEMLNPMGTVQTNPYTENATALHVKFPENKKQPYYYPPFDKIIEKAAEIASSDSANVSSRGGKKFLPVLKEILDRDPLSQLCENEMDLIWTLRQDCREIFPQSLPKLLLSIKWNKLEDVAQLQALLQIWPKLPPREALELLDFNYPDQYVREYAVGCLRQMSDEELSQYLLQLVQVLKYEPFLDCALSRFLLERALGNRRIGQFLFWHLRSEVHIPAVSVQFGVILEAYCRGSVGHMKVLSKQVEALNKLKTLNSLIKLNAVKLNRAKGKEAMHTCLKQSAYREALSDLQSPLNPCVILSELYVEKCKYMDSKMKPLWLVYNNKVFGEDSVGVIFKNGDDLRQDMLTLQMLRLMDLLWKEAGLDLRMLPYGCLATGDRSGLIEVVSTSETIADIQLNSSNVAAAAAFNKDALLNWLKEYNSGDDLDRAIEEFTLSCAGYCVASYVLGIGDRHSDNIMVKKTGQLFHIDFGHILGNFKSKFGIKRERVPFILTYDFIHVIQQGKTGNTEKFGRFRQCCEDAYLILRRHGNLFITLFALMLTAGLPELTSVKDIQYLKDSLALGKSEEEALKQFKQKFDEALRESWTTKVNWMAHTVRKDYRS

In turn, `COc1ccc([N+](=O)[O-])cc1S(=O)(=O)N(C)/N=C/c1cnn2ccc(C#N)cc12` returned a solubility in series [1] of 0.2 µg/mL (≈ 0.483 µM). In addition, the 50% inhibitory concentration (IC50) was 0.8 nM in series [2]; 50 nM in series [3]; 63 nM in series [4]; 90 nM in series [5]; 22 nM in series [6].
For `Cc1ccc([N+](=O)[O-])cc1S(=O)(=O)N(C)/N=C/c1cnn2ccc(C#N)cc12`, in series [1], the concentration in solution (solubility) was 0.1 µg/mL (≈ 0.251 µM). In addition, in series [7], the Activity came out at 21.2%. In addition, the IC50 in series [3] amounted to 1400 nM.
In series [1], `CN(C)c1ccc([N+](=O)[O-])cc1S(=O)(=O)N(C)/N=C/c1cnn2ccc(C#N)cc12` returned a solubility of 0.5 µg/mL (≈ 1.17 µM). The 50% inhibitory concentration (IC50) in series [2] was 2.2 nM; in series [3], 100 nM; in series [4] it was 44 nM; in series [5], 40 nM; in series [6], 24 nM.
In series [1], `CCN(/N=C/c1cnn2ccc(C#N)cc12)S(=O)(=O)c1cc([N+](=O)[O-])ccc1C` displayed a solubility of 0.2 µg/mL (≈ 0.485 µM). For the same compound, the 50% inhibitory concentration (IC50) turned out to be 0.5 nM in series [2]; 90 nM in series [3]; 62 nM in series [4]; 30 nM in series [5]; 9.3 nM in series [6].
In the case of `CN(/N=C/c1cnn2ccc(C#N)cc12)S(=O)(=O)c1cccc([N+](=O)[O-])c1`, the IC50 in series [2] was found to be 36 nM; in series [3] it was 690 nM; in series [4] it was 1200 nM; in series [5], 380 nM; in series [6] it was 410 nM.

Source of the values: ChEMBL document CHEMBL1926530, “Novel pyrazolo[1,5-a]pyridines as p110α-selective PI3 kinase inhibitors: Exploring the benzenesulfonohydrazide SAR” (Bioorg Med Chem, 2012).
